Where “and” joins values, the source holds several entries; their conditions need not be identical. Equal values may be shown once.
Key:
[1] = In vivo blood glucose was determined in obese, hyperglycemic, hyperinsulinemic, insulin-resistant KKAy mice after a dose of 500 mg/kg for 4 days; format: functional, Mus musculus
[2] = target: Creatine kinase M-type (Homo sapiens) (UniProt P06732); assay: Reaction rate of creatine kinase activity is determined at 100 mM concentration (relative to creatine)
Creatine kinase M-type (Homo sapiens), sequence (P06732 whole entry): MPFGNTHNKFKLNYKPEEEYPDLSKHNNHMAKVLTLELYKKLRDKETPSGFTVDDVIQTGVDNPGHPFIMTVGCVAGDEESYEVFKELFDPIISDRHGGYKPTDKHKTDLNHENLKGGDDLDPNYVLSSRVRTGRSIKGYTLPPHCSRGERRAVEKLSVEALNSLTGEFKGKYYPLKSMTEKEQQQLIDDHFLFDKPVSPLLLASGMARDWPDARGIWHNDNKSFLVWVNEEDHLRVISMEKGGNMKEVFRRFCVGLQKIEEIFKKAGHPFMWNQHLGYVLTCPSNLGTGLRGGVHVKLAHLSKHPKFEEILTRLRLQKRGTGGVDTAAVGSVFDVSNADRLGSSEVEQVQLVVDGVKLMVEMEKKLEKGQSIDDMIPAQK

Mus musculus [3] = organism: Mus musculus; assay: Average daily dose was determined in ob/ob mice(0); format: functional
Mus musculus [4] = assay: Terminal blood glucose level was determined in ob/ob mice after oral administration for two weeks (control = 226+/-29); format: functional
Summary of the method: (§1)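 ob/ob mice on Purina 5015 chow, given drug as admixture in milled chow for 14 days. Intake measured from food-bowl weight change. Blood from retro-orbital sinus, heparinized, kept on ice and analyzed promptly. Blood glucose measured before and after treatment. Group sizes 8–15, housed at 21 °C on 12 h light–dark cycle; two-way ANOVA, Student–Newman–Keuls post hoc.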

Mus musculus [5] = organism: Mus musculus; assay: Initial body weight was determined in ob/ob mice (control=55+/-1); format: functional
Mus musculus [6] = assay: Terminal body weight was determined in ob/ob mice after oral administration for two weeks (control = 53+/-1); format: functional
Mus musculus [7] = assay: Terminal fat body weight was determined in ob/ob mice after oral administration for two weeks (control = 28+/-0.9); format: functional
Mus musculus [8] = assay: Terminal lean body weight was determined in ob/ob mice after oral administration for two weeks (control = 25+/-1); format: functional
Mus musculus [9] = assay: Average daily food consumption was determined in ob/ob mice after oral administration for two weeks (control = 90+/-3); format: functional
[10] = Inhibition of creatine transport was assessed from Percent inhibition of [C14] creatine uptake; format: functional; set-up: concentration or dose not given beside the values; details: dose or concentration not given here
Mus musculus [11] = organism: Mus musculus; assay: Initial blood glucose level was determined in ob/ob mice (control=228+/-19); format: functional; summary of the method: as §1
[12] = target: Creatine kinase M-type (Homo sapiens) (UniProt P06732); assay: Reaction rate of creatine kinase was determined (relative to creatine)
Mus musculus [13] = assay: In vivo blood glucose was determined in obese,hyperglycemic,hyperinsulinemic,insulin-resistant KKAy mice after a dose of 500 mg/kg for 4 days; format: functional
Summary of the method: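 KKAy mice (obese, hyperinsulinemic) grouped into treated and control (n = 6) after pretest glucose on an Alpkem autoanalyzer. Compound given in food at 500 mg/kg for 4 days, then nonfasting blood glucose measured. Result expressed as treated/control (T/C). Wilcoxon rank-sum test applied when T/C < 0.80.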

Mus musculus [14] = organism: Mus musculus; assay: Average daily dose was determined in ob/ob mice(control=0); format: functional
[15] = target: Creatine kinase M-type (Homo sapiens) (UniProt P06732); assay: Reaction rate of creatine kinase activity is determined at 1 mM concentration
Rhesus monkey [16] = assay: Post-prandial plasma insulin was determined in insulin-resistant Rhesus monkeys after a treatment sequence of placebo followed by a dose of 10 mg/kg/day; format: functional, organism-based; details: Cercopithecidae
Summary of the method: (§2)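 Insulin-resistant rhesus monkeys (ovariectomized females, 15–30 years) dosed orally once daily around 8 a.m., drug dissolved in diet orange soda and drunk voluntarily from a syringe tip. Sequence: placebo, 10 mg/kg/day, placebo, 3 mg/kg/day; placebo phases averaged. Meal tolerance test in conscious animals: glucose and insulin after overnight fast and for 3 h after a liquid meal. Insulin by double-antibody RIA (125I-porcine insulin tracer, human insulin standard); repeated-measures ANOVA, Tukey post hoc.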

Rhesus monkey [17] = assay: Post-prandial plasma insulin was determined in insulin-resistant Rhesus monkeys after a treatment sequence of placebo followed by a dose of 3 mg/kg/day; format: functional, organism-based; details: Cercopithecidae; summary of the method: as §2
Rhesus monkey [18] = assay: Fasting plasma glucose was determined in insulin-resistant Rhesus monkeys after a treatment sequence of placebo followed by a dose of 3 mg/kg/day; format: functional, organism-based; details: Cercopithecidae; summary of the method: as §2
Rhesus monkey [19] = assay: Fasting plasma insulin was determined in insulin-resistant Rhesus monkeys after a treatment sequence of placebo followed by a dose of 10 mg/kg/day; format: functional, organism-based; details: Cercopithecidae
Summary of the method: (§3)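 Ovariectomized female rhesus monkeys aged 15–30 y, with fasting insulin and glucose elevated over the colony norm. Compound dissolved in diet orange soda and drunk voluntarily from a syringe once daily at ~8:00 a.m. Sequence: placebo, 10 mg/kg/day, placebo, 3 mg/kg/day; placebo phases averaged. Overnight fast. Insulin by double-antibody RIA (guinea pig anti-human insulin, 125I-porcine insulin tracer, human insulin standard). Repeated-measures ANOVA, Tukey post hoc.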

Rhesus monkey [20] = assay: Fasting plasma insulin was determined in insulin-resistant Rhesus monkeys after a treatment sequence of placebo followed by a dose of 3 mg/kg/day; format: functional, organism-based; details: Cercopithecidae; summary of the method: as §3
[21] = target: Creatine kinase M-type (Homo sapiens) (UniProt P06732); assay: Reaction rate of creatine kinase was determined at 50 mM concentration (relative to creatine)

SMILES | MISS T/C [1] | further results
Cl.Cl.N/C(CNCCC(=O)O)=N\O | 1 | –
N=C(N)NCCC(=O)O [OMPENACLID] | – | Reaction rate [2]: 2.4; Dose (Mus musculus [3]): 377 mg/kg; Blood glucose (Mus musculus [4]): 147 mg/dL; Body weight (Mus musculus [5]): 54 g; Body weight (Mus musculus [6]): 48 g; Body weight (Mus musculus [7]): <24 g; Body weight (Mus musculus [8]): 24 g; Food intake (Mus musculus [9]): 75 g/kg; inhibition [10]: 97%; Blood glucose (Mus musculus [11]): 229 mg/dL
N=C(N)/N=C(\N)NCC(=O)O | 1.01 | –
N/N=C(\NCCO)NCC(=O)O | 1.01 | –
CC/C(=N\N=C(N)N)C(=O)O.Cl | 0.77 | –
N/C(=N/CC(=O)O)NO | 1.06 | –
Nc1nccn1NCC(=O)O | 0.99 | –
N=C(NN)NCCCC(=O)O | 1.14 | –
CC1=NN=C(NCC(=O)O)NN1 | 0.97 | –
CN(/N=C/C(=O)O)C(=N)N | 0.95 | –
N=C(N)/N=C(\N)NCCS(=O)O | 0.92 | –
N=C(N)/N=C(\N)NCCC(=O)O | 0.88 | –
Cl.Cl.N=C(N)CNCCC(=O)O | 0.96 | –
N=C(N)/N=C(\N)NCCCC(=O)O | 1.05 | –
Cl.Cl.N=C(CN)NCC(=O)O | 0.95 | –
N/C(=N\N=C\C(=O)O)N/N=C/C(=O)O | 0.88 | –
Cl.NC1=NC(=O)CNN1 | 1.08 | –
CNC(=N)N/N=C/C(=O)O | 0.94 | –
Cl.Cl.N/C(CNCC(=O)O)=N\O | 0.88 | –
NN1CCNN=C1NCC(=O)O | 0.77 | –
Cl.Cl.N=C(N)CNCC(=O)O | 1.18 | –

SMILES | MISS T/C [1] | further results
CC(C)[C@H](N=C(NN)NN)C(=O)O | 0.56 | –
N/N=C(\NN)N[C@@H](Cc1ccccc1)C(=O)O | 0.88 | –
CC(C)(C)OC(=O)NNC(=NCC(=O)O)NNC(=O)OC(C)(C)C | 0.86 | –
N=C(NN)NNCC(=O)O | – | Reaction rate [12]: 0; blood glucose treated/control ratio (Mus musculus [13]): 0.69; Blood glucose (Mus musculus [4]): <85 mg/dL; Body weight (Mus musculus [5]): 52 g; Body weight (Mus musculus [6]): <43 g; Body weight (Mus musculus [7]): <20 g; Body weight (Mus musculus [8]): <22 g; Dose (Mus musculus [14]): 406 mg/kg; Food intake (Mus musculus [9]): 81 g/kg; inhibition [10]: 26%; Blood glucose (Mus musculus [11]): 226 mg/dL
N=C(NN)NCCC(=O)O | 0.83 | –
Cl.NNC1=NC(=O)CNN1 | 1 | –
CC(C)=NNC(=N)NNCC(=O)O | 0.98 | –
Nc1nncn1NCC(=O)O | 0.96 | –
C/C(=N\N=C(N)N)C(=O)O.Cl | 0.9 | –
N=C(N)NNC(C(=O)O)c1ccccc1 (stereo not drawn) | 1.11 | –
O=C(O)/C=N/NC1=NCCN1 | 1.01 | –
Cc1cc(C)n(NC(=NCC(=O)O)Nn2nc(C)cc2C)n1 | 1 | –
N/N=C(/NCC(=O)O)NNc1ccccn1 | 0.91 | –
NC(=O)NNC(=NCC(=O)O)NNC(N)=O | 0.86 | –
N/C(=N/NCC(=O)O)N/N=C/c1ccccc1 | 0.89 | –
CC(C)NNC(=N)NNCC(=O)O | 0.9 | –
Cl.Cl.NCC(CN)CCC(=O)O | 0.84 | –
NNC(=NCC(=O)O)NN | – | Reaction rate [12]: 0.1; blood glucose treated/control ratio (Mus musculus [13]): 0.23; inhibition [10]: 88%
Cl.Cl.N=C(N)C(=N)NCCC(=O)O | 1.1 | –
CCC(NN=C(N)N)C(=O)O (stereo not drawn) | 1.08 | –
N=C(N)NCC(=O)O [GUANIDINO ACETATE] | <0.62 | –

SMILES | MISS T/C [1] | further results
Cl.Cl.N=C(CN)NCCC(=O)O | 0.97 | –
COC(=O)/C=N/N=C(N)N | 1.16 | –
CC(C)(C)OC(=O)NCCNC(=NCC(=O)O)NCCNC(=O)OC(C)(C)C | 0.9 | –
CN(CC(=O)O)C(=N)N | – | Reaction rate [15]: 100; inhibition [10]: 92%
Cl.O=C(O)/C=N/Nc1ccccn1 | <0.73 | –
N=C(NN)NCC(=O)O | 0.51 | Blood glucose (Mus musculus [4]): 97 mg/dL; Body weight (Mus musculus [5]): 52 g; Body weight (Mus musculus [6]): 46 g; Body weight (Mus musculus [7]): 23 g; Body weight (Mus musculus [8]): 23 g; Dose (Mus musculus [14]): 436 mg/kg; Food intake (Mus musculus [9]): 87 g/kg; Blood glucose (Mus musculus [11]): 227 mg/dL
N=C(N)N/N=C/C(=O)O | <0.52 | –
N=C(N)NNCCC(=O)O | 1.11 | –
N/N=C(/NCC(=O)O)NNC(N)=O | 0.86 | –
N/N=C(/NCC(=O)O)Nc1cc[nH]n1 | 0.89 | –
NNc1nncc(O)n1 | 0.84 | –
N=C(N)N(N)CC(=O)O | 1.04 | –
CN1NC(=O)CN=C1NN | 1.16 | –
N/N=C(\N)N(N)CC(=O)O | – | Reaction rate [12]: 0; blood glucose treated/control ratio (Mus musculus [13]): <0.43; AUC (Rhesus monkey [16]): 30 mU min dl-1; AUC (Rhesus monkey [17]): 38 mU min dl-1; Plasma glucose (Rhesus monkey [18]): 81 mg/dL and < 64 mg/dL; Plasma insulin (Rhesus monkey [19]): 35 uU ml-1; Plasma insulin (Rhesus monkey [20]): 41 uU ml-1; Blood glucose (Mus musculus [4]): <57 mg/dL; Body weight (Mus musculus [5]): <59 g; Body weight (Mus musculus [6]): <44 g; Body weight (Mus musculus [7]): <22 g; Body weight (Mus musculus [8]): <22 g; Dose (Mus musculus [14]): 26 mg/kg; Food intake (Mus musculus [9]): <52 g/kg; Blood glucose (Mus musculus [11]): 228 mg/dL
CN(C)CCNC(=NCC(=O)O)NCCN(C)C | 0.95 | –
Nc1nncc(O)n1 | 0.98 | –
COC(=O)CC/N=C(\N)C(=N)N.Cl.Cl | 1 | –
N=C(N)N/N=C(\Cc1ccccc1)C(=O)O | 0.68 | –
COC(=O)NNC(=NCC(=O)O)NNC(=O)OC | 0.92 | –
N=C(N)C(=N)NCC(=O)O | 1.08 | –
CN(NC(=NCC(=O)O)NN(C)C(=O)OC(C)(C)C)C(=O)OC(C)(C)C | 0.85 | –

SMILES | MISS T/C [1] | further results
NNC(=NCCCC(=O)O)NN | 0.93 | –
CC(=O)NNC(=NCC(=O)O)NNC(C)=O | 0.84 | –
C[C@@H](N=C(NN)NN)C(=O)O | 0.66 | –
C[C@H](N=C(NN)NN)C(=O)O | 0.57 | –
O=C(O)CNC1=NNC(=O)NN1 | 1.04 | –
O=C(O)CN=C(NCCO)NCCO | 1.07 | –
CN(C)/N=C(\NN)NCC(=O)O | 0.8 | –
N=C(N)NNCC(=O)O | – | Reaction rate [21]: 0.24; blood glucose treated/control ratio (Mus musculus [13]): <0.61; inhibition [10]: 36%
N=C(N)NNC(Cc1ccccc1)C(=O)O (stereo not drawn) | 0.87 | –
NNC(=NCCC(=O)O)NN | 0.78 | –
N=C(NCCN)NCC(=O)O | 0.99 | –
Cl.NCCNC(=NCC(=O)O)NCCN | 0.86 | –
N=C(N)N/N=C(/C(=O)O)c1ccccc1 | 1.04 | –
N/N=C(\NN)N[C@H](C(=O)O)c1ccccc1 | 1.06 | –
CCCCCC/C(=N\N=C(N)N)C(=O)O | 0.73 | –
CC(C)(C)OC(=O)NCC/N=C(\NN)NCC(=O)O | 0.81 | –
N/N=C(/NCC(=O)O)NN1CCOCC1 | 1 | –
CCOC(=O)CC/N=C(\N)N=C(N)N.Cl.Cl | 1.06 | –
COC(=O)CNN=C(N)N.Cl | 1.12 | –
